Results reported in ChEMBL document CHEMBL1151748, “Synthesis, modeling, and RET protein kinase inhibitory activity of 3- and 4-substituted beta-carbolin-1-ones” (J Med Chem, 2008).
pIC50: −log10 of the molar value. Calls of active or inactive are those of the source. The calls are words filed in the database; no cut-off is given here.

Key:
NIH3T3 [1] = test: Antiproliferative activity against mouse NIH3T3 cells expressing RET C634R mutant associated with MEN2A syndrome after 72 hrs; conditions: NIH3T3, 72 h
NIH3T3 [2] = test: Antiproliferative activity against mouse NIH3T3 cells after 72 hrs; conditions: NIH3T3, 72 h
[3] = molecular target: Proto-oncogene tyrosine-protein kinase receptor Ret (Homo sapiens, UniProt P07949); test: Inhibition of recombinant RET active protein by immunoblotting
NIH3T3 [4] = test: Antiproliferative activity against mouse NIH3T3 cells transfected with H-RAS oncogene after 72 hrs; conditions: NIH3T3, 72 h
NIH3T3 [5] = test: Inhibition of RET oncoprotein expression in mouse NIH3T3 cells transfected with RET C634R mutant associated with MEN2A syndrome at 2.5 to 10 uM after 24 hrs by Western blot; assay type: functional, cell-based
Method in brief: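 NIH3T3MEN2A cells were exposed to compound or to DMSO vehicle for 24 h. Whole-cell lysates were Western blotted with anti-Ret (H300) and anti-phospho-Ret (Y1062) antibodies. Actin served as the loading control, and a lysate of untreated parental NIH3T3 cells was run alongside.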

Sequence of Proto-oncogene tyrosine-protein kinase receptor Ret (P07949 whole entry): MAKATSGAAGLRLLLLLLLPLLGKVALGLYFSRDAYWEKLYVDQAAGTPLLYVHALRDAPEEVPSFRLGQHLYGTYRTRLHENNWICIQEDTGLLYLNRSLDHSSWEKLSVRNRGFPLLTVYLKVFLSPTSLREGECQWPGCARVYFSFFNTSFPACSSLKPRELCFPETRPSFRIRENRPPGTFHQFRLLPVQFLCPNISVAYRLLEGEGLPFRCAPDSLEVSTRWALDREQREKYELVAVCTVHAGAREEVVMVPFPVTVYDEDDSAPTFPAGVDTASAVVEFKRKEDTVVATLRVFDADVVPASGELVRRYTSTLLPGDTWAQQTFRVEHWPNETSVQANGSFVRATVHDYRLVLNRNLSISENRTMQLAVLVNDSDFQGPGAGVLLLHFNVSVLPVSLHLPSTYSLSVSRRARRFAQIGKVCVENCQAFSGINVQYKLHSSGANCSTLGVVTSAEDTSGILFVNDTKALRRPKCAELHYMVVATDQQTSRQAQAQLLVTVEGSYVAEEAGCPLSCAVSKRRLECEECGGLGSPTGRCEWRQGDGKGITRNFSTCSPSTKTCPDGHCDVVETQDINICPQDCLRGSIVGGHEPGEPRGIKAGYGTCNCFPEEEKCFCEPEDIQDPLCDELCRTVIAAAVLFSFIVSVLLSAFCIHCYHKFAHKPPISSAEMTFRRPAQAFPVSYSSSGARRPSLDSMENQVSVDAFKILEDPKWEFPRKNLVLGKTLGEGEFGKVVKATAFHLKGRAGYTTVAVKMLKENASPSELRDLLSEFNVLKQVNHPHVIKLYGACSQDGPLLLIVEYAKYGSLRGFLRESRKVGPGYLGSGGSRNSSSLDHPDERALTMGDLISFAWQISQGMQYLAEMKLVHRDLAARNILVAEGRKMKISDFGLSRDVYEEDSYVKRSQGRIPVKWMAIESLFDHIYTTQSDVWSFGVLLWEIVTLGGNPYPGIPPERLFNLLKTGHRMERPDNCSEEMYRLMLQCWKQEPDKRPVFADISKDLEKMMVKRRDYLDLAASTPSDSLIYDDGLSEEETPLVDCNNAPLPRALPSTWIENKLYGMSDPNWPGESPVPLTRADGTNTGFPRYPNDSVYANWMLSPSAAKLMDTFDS

Row | pIC50 [3] | Compound | pIC50 (NIH3T3 [1]) | pIC50 (NIH3T3 [2]) | pIC50 (NIH3T3 [4]) | Activity (NIH3T3 [5])
1 | – | COc1cc2[nH]c3c(=O)[nH]c(-c4ccccc4)cc3c2cc1OC | 4.88 | – | – | –
2 | – | COc1ccc(C2=CCNC(=O)c3c2c2cc(OC)c(OC)cc2n3C)cc1 | 5.00 | – | – | –
3 | – | COc1cc2c3c(n(C)c2cc1OC)C(=O)NCC=C3c1ccc(O)cc1 | 4.84 | – | – | –
4 | – | COc1cc2c3c(-c4ccc(O)cc4)c[nH]c(=O)c3n(Cc3ccccc3)c2cc1OC | 5.12 | 4.75 | – | –
5 | – | COc1cc2c3c(n(C)c2cc1OC)C(=O)NCC=C3 | 5.11 | – | – | –
6 | – | COc1cc2[nH]c3c(c2cc1OC)C(c1ccc(O)cc1)=CCNC3=O | 4.70 | – | – | –
7 | 6.60 | COc1cc2c3c(-c4ccccc4)c[nH]c(=O)c3n(C)c2cc1OC | 5.48 | 4.75 | 4.86 | –
8 | – | COc1cc2c3c(n(C)c2cc1OC)C(=O)NCC=C3C | 4.78 | – | – | –
9 | 6.96 | COc1cc2[nH]c3c(=O)[nH]cc(-c4ccc(O)cc4)c3c2cc1OC | 5.33 | 4.86 | 4.87 | –
10 | – | COc1cc2c3cc(-c4ccccc4)[nH]c(=O)c3n(C)c2cc1OC | 4.46 | – | – | –
11 | – | COc1cc2c3c(n(C)c2cc1OC)C(=O)N(C)CC=C3c1ccc(O)cc1 | 4.74 | – | – | –
12 | – | COc1cc2c3c(-c4ccc(O)cc4)c[nH]c(=O)c3n(C)c2cc1OC | 5.71 | 5.14 | 5.18 | Active
13 | – | Cn1c2ccccc2c2c(-c3ccc(O)cc3)c[nH]c(=O)c21 | 4.76 | < 4.52 | < 4.52 | –
14 | – | COc1ccc2c(c1)c1c(-c3ccc(O)cc3)c[nH]c(=O)c1n2C | 4.91 | 4.60 | < 4.52 | –
15 | < 6.22 | COc1cc2c3c(C)c[nH]c(=O)c3n(C)c2cc1OC | 5.25 | 4.97 | – | –
16 | – | COc1ccc(CN2CC=C(c3ccc(O)cc3)c3c(n(C)c4cc(OC)c(OC)cc34)C2=O)cc1 | 5.17 | – | – | –
17 | < 6.22 | COc1cc2c3ccn(Cc4ccccc4)c(=O)c3n(C)c2cc1OC | 4.80 | – | – | –
18 | 7.05 | COc1cc2c3c(-c4cccc(O)c4)c[nH]c(=O)c3n(C)c2cc1OC | 5.49 | 5.17 | 5.21 | –
